The results in this text go back to ChEMBL document CHEMBL1146365, “Synthesis and biological evaluation of new N-(2-hydroxy-4(or 5)-nitro/aminophenyl)benzamides and phenylacetamides as antimicrobial agents” (2007).

The test system of experiment [1] is Pseudomonas aeruginosa. As to the kind of experiment: Antibacterial activity against Pseudomonas aeruginosa ATCC […] assessed after 24 hrs by serial dilution method.
In experiment [2] the test system is Staphylococcus aureus. Nature of the experiment: Antibacterial activity against Staphylococcus aureus ATCC 25923 assessed after 24 hrs by serial dilution method. Type of experiment: functional. The conditions noted are these: ATCC 25923, 24 h. An outline of the steps: (§1)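 Strains were subcultured twice on MHA at 37 °C overnight. Inoculum was diluted from McFarland 0.5 to 10^5 cfu/ml, giving 10^4 cfu/ml in wells. Solvent, medium and organism-only controls were included. Incubated 37 °C, humid chamber, 24 h, in triplicate. MIC = lowest concentration with no macroscopic growth.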

The test system of experiment [3] is Klebsiella pneumoniae. As to the kind of experiment: Antibacterial activity against Klebsiella pneumoniae RSHM 574 assessed after 24 hrs by serial dilution method.
In experiment [4] the test system is Klebsiella pneumoniae. Nature of the experiment: Antibacterial activity against Klebsiella pneumoniae isolate assessed after 24 hrs by serial dilution method. Type of experiment: functional. The method in brief: as §1
Experiment [5] relates to Bacillus subtilis. Nature of the experiment: Antibacterial activity against Bacillus subtilis ATCC 6633 assessed after 24 hrs by serial dilution method. Type of experiment: functional. Conditions: ATCC 6633, 24 h. The method in brief:
as §1

Experiment [6] deals with Pseudomonas aeruginosa. As to the kind of experiment: Antibacterial activity against Pseudomonas aeruginosa isolate assessed after 24 hrs by serial dilution method. Type of experiment: functional. The method in brief:
as §1

For experiment [7], the system named is Staphylococcus aureus. As to the kind of experiment: Antibacterial activity against drug-resistant Staphylococcus aureus assessed after 24 hrs by serial dilution method.
Experiment [8] concerns Bacillus subtilis. Nature of the experiment: Antibacterial activity against drug-resistant Bacillus subtilis assessed after 24 hrs by serial dilution method.
For experiment [9], the system named is Candida albicans. Nature of the experiment: Antifungal activity against Candida albicans ATCC 10231 assessed after 48 hrs by serial dilution method. It counts as functional. The conditions noted are these: ATCC 10231, 48 h. The method in brief:
(§2)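 Broth microdilution per CLSI M27-A in RPMI-1640 with L-glutamine, MOPS-buffered pH 7, with 2-fold compound dilutions. Yeasts were subcultured twice on SDA at 35 °C for 24–48 h. Inoculum was diluted from McFarland 0.5 to 10^4 cfu/ml, giving 10^3 cfu/ml in wells. Incubated 35 °C, humid chamber, 48 h, in triplicate. MIC = lowest concentration with no macroscopic growth.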

For experiment [10], the system named is Escherichia coli. Nature of the experiment: Antibacterial activity against Escherichia coli isolate assessed after 24 hrs by serial dilution method. Type of experiment: functional. The method in brief:
as §1

The subject of experiment [11] is Candida albicans. As to the kind of experiment: Antifungal activity against Candida albicans isolate assessed after 48 hrs by serial dilution method. Type of experiment: functional. The method in brief:
as §2

The subject of experiment [12] is Escherichia coli. As to the kind of experiment: Antibacterial activity against Escherichia coli ATCC assessed after 24 hrs by serial dilution method.

≈ marks a conversion by molar mass, not a printed value.

In the case of `Nc1ccc(O)c(NC(=O)c2ccc(F)cc2)c1`, the MIC (commonly the lowest concentration found to suppress growth) in [1] came to 62.5 µg/mL (≈ 254 µM); in [2], 15.6 µg/mL (≈ 63.4 µM); in [3], 62.5 µg/mL (≈ 254 µM); in experiment [4], 125 µg/mL (≈ 508 µM); in experiment [5], 62.5 µg/mL (≈ 254 µM); in experiment [6], 125 µg/mL (≈ 508 µM). Moreover, the MIC in experiment [7] worked out at 15.6 µg/mL (≈ 63.4 µM); in experiment [8] it was 62.5 µg/mL (≈ 254 µM); in [9] it was 62.5 µg/mL (≈ 254 µM); in experiment [10] it was 125 µg/mL (≈ 508 µM); in experiment [11] it was 62.5 µg/mL (≈ 254 µM); in experiment [12], 125 µg/mL (≈ 508 µM).

With `O=C(Cc1ccc(F)cc1)Nc1ccc([N+](=O)[O-])cc1O`, the MIC came to 125 µg/mL (≈ 431 µM) in experiment [1]; 125 µg/mL (≈ 431 µM) in experiment [2]; 250 µg/mL (≈ 861 µM) in experiment [3]; 125 µg/mL (≈ 431 µM) in [4]; 250 µg/mL (≈ 861 µM) in [5]; 250 µg/mL (≈ 861 µM) in [6]. Further, the MIC in experiment [7] was found to be 62.5 µg/mL (≈ 215 µM); in experiment [8], 31.2 µg/mL (≈ 108 µM); in [9], 125 µg/mL (≈ 431 µM); in [10], 250 µg/mL (≈ 861 µM); in [11], 125 µg/mL (≈ 431 µM); in experiment [12] it was 125 µg/mL (≈ 431 µM).

In the case of `Nc1ccc(NC(=O)Cc2ccc(Br)cc2)c(O)c1`, the MIC was found to be 250 µg/mL (≈ 778 µM) in [1]; 125 µg/mL (≈ 389 µM) in [2]; 125 µg/mL (≈ 389 µM) in experiment [3]; 125 µg/mL (≈ 389 µM) in experiment [4]; 125 µg/mL (≈ 389 µM) in experiment [5]; 250 µg/mL (≈ 778 µM) in [6]. For the same compound, the MIC was 31.2 µg/mL (≈ 97.3 µM) in experiment [7]; 125 µg/mL (≈ 389 µM) in experiment [8]; 125 µg/mL (≈ 389 µM) in experiment [9]; 125 µg/mL (≈ 389 µM) in experiment [10]; 250 µg/mL (≈ 778 µM) in experiment [11]; 125 µg/mL (≈ 389 µM) in [12].

On to `O=C(Nc1cc([N+](=O)[O-])ccc1O)c1ccc(F)cc1`, for which the MIC turned out to be 62.5 µg/mL (≈ 226 µM) in experiment [1]; 7.8 µg/mL (≈ 28.2 µM) in experiment [2]; 31.2 µg/mL (≈ 113 µM) in experiment [3]; 125 µg/mL (≈ 453 µM) in experiment [4]; 3.9 µg/mL (≈ 14.1 µM) in [5]; 125 µg/mL (≈ 453 µM) in experiment [6]. Besides, the MIC was found to be 15.6 µg/mL (≈ 56.5 µM) in [7]; 62.5 µg/mL (≈ 226 µM) in [8]; 62.5 µg/mL (≈ 226 µM) in experiment [9]; 125 µg/mL (≈ 453 µM) in [10]; 62.5 µg/mL (≈ 226 µM) in experiment [11]; 125 µg/mL (≈ 453 µM) in experiment [12].

As for `Cc1ccc(CC(=O)Nc2cc([N+](=O)[O-])ccc2O)cc1`, the MIC in experiment [1] was found to be 125 µg/mL (≈ 437 µM); in experiment [2] it was 250 µg/mL (≈ 873 µM); in experiment [3], 125 µg/mL (≈ 437 µM); in experiment [4], 250 µg/mL (≈ 873 µM); in [5], 15.6 µg/mL (≈ 54.5 µM); in experiment [6], 250 µg/mL (≈ 873 µM). The MIC in experiment [7] is 125 µg/mL (≈ 437 µM); in [8], 62.5 µg/mL (≈ 218 µM); in experiment [9], 250 µg/mL (≈ 873 µM); in experiment [10] it was 250 µg/mL (≈ 873 µM); in experiment [11] it was 250 µg/mL (≈ 873 µM); in [12], 125 µg/mL (≈ 437 µM).

`CCc1ccc(C(=O)Nc2cc(N)ccc2O)cc1`: the MIC in experiment [1] turned out to be 62.5 µg/mL (≈ 244 µM); in experiment [2], 15.6 µg/mL (≈ 60.9 µM); in experiment [3] it was 62.5 µg/mL (≈ 244 µM); in experiment [4] it was 62.5 µg/mL (≈ 244 µM); in experiment [5] it was 62.5 µg/mL (≈ 244 µM); in experiment [6] it was 125 µg/mL (≈ 488 µM). For the same compound, the MIC in experiment [7] is 15.6 µg/mL (≈ 60.9 µM); in [8], 31.2 µg/mL (≈ 122 µM); in experiment [9], 62.5 µg/mL (≈ 244 µM); in experiment [10] it was 125 µg/mL (≈ 488 µM); in experiment [11], 62.5 µg/mL (≈ 244 µM); in [12], 125 µg/mL (≈ 488 µM).

Take `O=C(Nc1ccc([N+](=O)[O-])cc1O)c1ccc(F)cc1`: the MIC in experiment [1] was found to be 125 µg/mL (≈ 453 µM); in experiment [2], 7.8 µg/mL (≈ 28.2 µM); in [3] it was 125 µg/mL (≈ 453 µM); in experiment [4], 250 µg/mL (≈ 905 µM); in experiment [5], 3.9 µg/mL (≈ 14.1 µM); in experiment [6] it was 250 µg/mL (≈ 905 µM). In addition, the MIC in [7] stood at 15.6 µg/mL (≈ 56.5 µM); in experiment [8], 15.6 µg/mL (≈ 56.5 µM); in experiment [9], 250 µg/mL (≈ 905 µM); in experiment [10], 250 µg/mL (≈ 905 µM); in [11], 250 µg/mL (≈ 905 µM); in [12] it was 125 µg/mL (≈ 453 µM).
